To fix the notation:
B1: Osa-1-4 twister ribozyme (parent)
chain: CCGCCUAACACUGCCAAUGCCGGUCCCAAGCCCGGAUAAAAGUGGAGGGGGCGG

Variants of B1 are the subject of the data set. In words: self-cleavage, relative activity (ratio to wild type); higher = more cleavage; co-transcriptional. An outline of the steps: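 The 48 positions downstream of the cleavage site in a DNA template for a 54-nucleotide Oryza sativa twister ribozyme carried 97 % wild-type base and 1 % of each other base. After in vitro transcription (2 h, 37 °C) with co-transcriptional self-cleavage, the RNA was reverse-transcribed with a template-switching oligonucleotide, PCR-amplified and deep-sequenced. Relative activity is the fraction cleaved, judged by reads with or without upstream sequence and normalised to wild type.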
Turning to CCGCCUAACACUGACAAUGCCGGUCCCAAGCCCGGAUAAAAGUGGAGGGGGCCG [C14A G53C], the self-cleavage turned out to be 0.02.

On to CCGCCUAACACUGACAAUGCCGGUCCCAAGCCCGGAUAAAAGUGGAGGGGGCAG [C14A G53A], for which the self-cleavage turned out to be 0.06. For CCGCCUAACACUGGCAAUGCCGUUCCCAAGCCCGGAUAAAAGUGGAGGGGGCGG [C14G G23U] the value was 0.03; for CCGCCUAACACUGGCAAUGCCGCUCCCAAGCCCGGAUAAAAGUGGAGGGGGCGG [C14G G23C], 0.04.

For the variant CCGCCUAACACUGGCAAUGCCGAUCCCAAGCCCGGAUAAAAGUGGAGGGGGCGG [C14G G23A], the self-cleavage stood at 0.08.

Regarding CCGCCUAACACUGGCAAUUCCGGUCCCAAGCCCGGAUAAAAGUGGAGGGGGCGG [C14G G19U], the self-cleavage was 0.08. The value for CCGCCUAACACUGGCAAUACCGGUCCCAAGCCCGGAUAAAAGUGGAGGGGGCGG [C14G G19A] was 0.24; that for CCGCCUAACACUGGCAAUCCCGGUCCCAAGCCCGGAUAAAAGUGGAGGGGGCGG [C14G G19C] was 0.04; that for CCGCCUAACACUGGCAAUGCCCGUCCCAAGCCCGGAUAAAAGUGGAGGGGGCGG [C14G G22C] was 0.07. Consider CCGCCUAACACUGGCAAUGCCUGUCCCAAGCCCGGAUAAAAGUGGAGGGGGCGG [C14G G22U], for which the self-cleavage stood at 0.07. The value for CCGCCUAACACUGGCAAUGCCAGUCCCAAGCCCGGAUAAAAGUGGAGGGGGCGG [C14G G22A] was 0.07; that for CCGCCUAACACUGGCAAUGCCGGUCCCAAGCCCGGAUAAAAGUGGAGCGGGCGG [C14G G48C] was 0.04; that for CCGCCUAACACUGGCAAUGCCGGUCCCAAGCCCGGAUAAAAGUGGAGAGGGCGG [C14G G48A] was 0.03. For CCGCCUAACACUGGCAAUGCCGGUCCCAAGCCCGGAUAAAAGUGGAGUGGGCGG [C14G G48U] the value was 0.03; for CCGCCUAACACUGACAAUGCCGGUCCCAAGCCCGGAAAAAAGUGGAGGGGGCGG [C14A U37A], 0.07. Take CCGCCUAACACUGACAAUGCCGGUCCCAAGCCCGGAGAAAAGUGGAGGGGGCGG [C14A U37G]: the self-cleavage worked out at 0.15.

As for CCGCCUAACACUGACAAUGCCGGUCCCAAGCCCGGACAAAAGUGGAGGGGGCGG [C14A U37C], the self-cleavage was determined as 0.12. The value for CCGCCUAACACUGGCAAUGCCGGUCUCAAGCCCGGAUAAAAGUGGAGGGGGCGG [C14G C26U] was 0.07; that for CCGCCUAACACUGGCAAUGCCGGUCGCAAGCCCGGAUAAAAGUGGAGGGGGCGG [C14G C26G] was 0.07; that for CCGCCUAACACUGGCAAUGCCGGUCACAAGCCCGGAUAAAAGUGGAGGGGGCGG [C14G C26A] was 0.03. The value for CCGCCUAACACUGGUAAUGCCGGUCCCAAGCCCGGAUAAAAGUGGAGGGGGCGG [C14G C15U] was 0.06; that for CCGCCUAACACUGGAAAUGCCGGUCCCAAGCCCGGAUAAAAGUGGAGGGGGCGG [C14G C15A] was 0.06; that for CCGCCUAACACUGGGAAUGCCGGUCCCAAGCCCGGAUAAAAGUGGAGGGGGCGG [C14G C15G] was 0.22. For CCGCCUAACACUGACAAUGCCGGUCCCAAGCCCGGAUAAAAGUGGAGGGGUCGG [C14A G51U] the value was 0.04; for CCGCCUAACACUGACAAUGCCGGUCCCAAGCCCGGAUAAAAGUGGAGGGGACGG [C14A G51A], 0.06. For the variant CCGCCUAACACUGACAAUGCCGGUCCCAAGCCCGGAUAAAAGUGGAGGGGCCGG [C14A G51C], the self-cleavage worked out at 0.02.

On to CCGCCUAACACUGGCAAUGCCGGUCCCAAGGCCGGAUAAAAGUGGAGGGGGCGG [C14G C31G], for which the self-cleavage worked out at 0.15. As for CCGCCUAACACUGGCAAUGCCGGUCCCAAGACCGGAUAAAAGUGGAGGGGGCGG [C14G C31A], the self-cleavage is 0.02.

Regarding CCGCCUAACACUGGCAAUGCCGGUCCCAAGUCCGGAUAAAAGUGGAGGGGGCGG [C14G C31U], the self-cleavage was 0.05. The value for CCGCCUAACACUGACAAUGCCGGUCCCAAGCCCGGAUAAAAGUGGAGGGUGCGG [C14A G50U] was 0.07.

Take CCGCCUAACACUGACAAUGCCGGUCCCAAGCCCGGAUAAAAGUGGAGGGCGCGG [C14A G50C]: the self-cleavage is 0.08. For CCGCCUAACACUGGCAAUGCCGGUCCCAAGCCCGGAUAAAAGUGGAAGGGGCGG [C14G G47A], the self-cleavage stood at 0.05.

On to CCGCCUAACACUGGCAAUGCCGGUCCCAAGCCCGGAUAAAAGUGGACGGGGCGG [C14G G47C], for which the self-cleavage is 0.04. Consider CCGCCUAACACUGGCAAUGCCGGUCCCAAGCCCGGAUAAAAGUGGAUGGGGCGG [C14G G47U], for which the self-cleavage is 0.04. For CCGCCUAACACUGGCAAUGCCGGUCCCAAGCCCGUAUAAAAGUGGAGGGGGCGG [C14G G35U] the value was 0.06; for CCGCCUAACACUGGCAAUGCCGGUCCCAAGCCCGCAUAAAAGUGGAGGGGGCGG [C14G G35C], 0.04; for CCGCCUAACACUGGCAAUGCCGGUCCCAAGCCCGAAUAAAAGUGGAGGGGGCGG [C14G G35A], 0.07. The value for CCGCCUAACACUGGCAAUGGCGGUCCCAAGCCCGGAUAAAAGUGGAGGGGGCGG [C14G C20G] was 0.16; that for CCGCCUAACACUGGCAAUGUCGGUCCCAAGCCCGGAUAAAAGUGGAGGGGGCGG [C14G C20U] was 0.22; that for CCGCCUAACACUGGCAAUGACGGUCCCAAGCCCGGAUAAAAGUGGAGGGGGCGG [C14G C20A] was 0.17. The value for CCGCCUAACACUGGCAAUGCCGGUCCCAAGCCUGGAUAAAAGUGGAGGGGGCGG [C14G C33U] was 0.07; that for CCGCCUAACACUGGCAAUGCCGGUCCCAAGCCGGGAUAAAAGUGGAGGGGGCGG [C14G C33G] was 0.05.

On to CCGCCUAACACUGGCAAUGCCGGUCCCAAGCCAGGAUAAAAGUGGAGGGGGCGG [C14G C33A], for which the self-cleavage amounted to 0.04. The value for CCGCCUAACACUGGCAAUGCCGGUACCAAGCCCGGAUAAAAGUGGAGGGGGCGG [C14G C25A] was 0.03; that for CCGCCUAACACUGGCAAUGCCGGUUCCAAGCCCGGAUAAAAGUGGAGGGGGCGG [C14G C25U] was 0.12. In the case of CCGCCUAACACUGGCAAUGCCGGUGCCAAGCCCGGAUAAAAGUGGAGGGGGCGG [C14G C25G], the self-cleavage was 0.07. For CCGCCUAACACUGGCAAUGCCGGUCCCAAGCCCGGAUAAAAGUUGAGGGGGCGG [C14G G44U] the value was 0.08. Regarding CCGCCUAACACUGGCAAUGCCGGUCCCAAGCCCGGAUAAAAGUCGAGGGGGCGG [C14G G44C], the self-cleavage amounted to 0.07. The value for CCGCCUAACACUGGCAAUGCCGGUCCCAAGCCCGGAUAAAAGUAGAGGGGGCGG [C14G G44A] was 0.23.
